How the values were obtained:
[1] = system: HT-29 (human colorectal adenocarcinoma); assay: SRB cytotoxicity assay, HT-29 cells; assay type: cell-based; conditions: read-out: IC50 HT-29; SRB, 72 h treatment, mean ± SD
Procedure, shortened: (§1)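 Cells plated at 3 × 10³ per well and left 24 h to attach at 37 °C, 5% CO₂. Test compound at 0–100 µM from ethanol stocks (1% final ethanol) for 72 h. Fixation in TCA (10% final), staining with 0.1% SRB, dye solubilized in 10 mM Tris, A540. Viability relative to 1% ethanol vehicle. IC50 from a four-parameter logistic fit with 95% CI; triplicate, three independent runs, mean ± SD. SI = IC50 in GES-1 divided by IC50 in the cancer line.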

[2] = system: PC-3 (human prostate cancer); assay: SRB cytotoxicity assay, PC-3 cells; assay type: cell-based; conditions: read-out: IC50 PC-3; SRB, 72 h treatment, mean ± SD
Procedure, shortened: as §1

[3] = ABTS radical scavenging assay; assay type: biochemical; conditions: concentration to scavenge 50% of radicals, mean ± SD
Procedure, shortened: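 ABTS radical cation generated by reacting ABTS with potassium persulfate, then diluted to an absorbance of about 0.700 at 732 nm. Test compound at several concentrations was mixed with the ABTS⁺ solution and the fall in absorbance recorded. Percent scavenging was calculated against a solvent control, with ascorbic acid as reference antioxidant. Three independent experiments in triplicate, mean ± SD.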

human erythrocytes = assay: Hemolysis assay; assay type: cell-based; conditions: for Hemolysis (%): 30 min, 37 °C
Procedure, shortened: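 Donor blood was collected in EDTA. RBCs were pelleted at 500 × g for 10 min, washed three times in PBS and resuspended in PBS. Cells were exposed to test compound at 10–300 µg/mL for 30 min at 37 °C with gentle agitation, then spun at 1000 × g for 5 min; supernatant hemoglobin was read at 540 nm. Deionized water defined 100% and PBS 0% hemolysis. Triplicate, three independent repeats.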

[4] = system: GES-1 (healthy gastric epithelial cells); assay: SRB cytotoxicity assay, GES-1 non-tumor cells; assay type: cell-based, human; conditions: read-out: IC50 GES-1, 72 h treatment, mean ± SD
[5] = DPPH radical scavenging assay; assay type: biochemical; conditions: concentration to scavenge 50% of radicals, 15 min, mean ± SD
Procedure, shortened: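 Test compound solutions (5–400 µg/mL, concentration before mixing) were added to 50 µM ethanolic DPPH and kept 15 min at room temperature in the dark, then read at 517 nm. A blank with solvent in place of compound served as control. IC50 came from linear regression of % scavenging against concentration. Three independent experiments in triplicate, mean ± SD.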

[6] = system: AGS (human gastric adenocarcinoma); assay: SRB cytotoxicity assay, AGS cells; assay type: cell-based; conditions: read-out: IC50 AGS; SRB, 72 h treatment, mean ± SD
Procedure, shortened: as §1

ABTS IC50 [3]: inactive
IC50 ([3]; read-out: ABTS IC50): > 2630 µM
DPPH IC50 [5]: inactive
SMILES: CC12CCC(CC1=O)C2(C)C (centres unmarked) [Compound 2, camphor, reference compound]
IC50 [1]: > 100 µM
IC50 [2]: > 100 µM
Hemolysis (%) (human erythrocytes; 10 µg/mL): 5.25%
Hemolysis (%) (human erythrocytes; 25 µg/mL): 6.55%
Hemolysis (%) (human erythrocytes; 50 µg/mL): 9.61%
Hemolysis (%) (human erythrocytes; 100 µg/mL): 11.29%
Hemolysis (%) (human erythrocytes; 200 µg/mL): 16.16%
Hemolysis (%) (human erythrocytes; 300 µg/mL): 16.62%
Hemolysis, result in words (human erythrocytes; 10–300 µg/mL): concentration dependent increase in hemolysis
IC50 [4]: 322.7 ± 1.7 µM
IC50 [6]: > 100 µM
